Results gathered from unrelated publications.
Compare with care: the assays were run in different laboratories.
Matrix: plasma

O=C(Nc1cc(F)c(F)c(F)c1)c1ccc(F)c(S(=O)(=O)NCc2cccc(B(O)O)c2)c1  MRT(0-inf) (male Sprague-Dawley rat; oral, 20 mg/kg): 1.25 h
N#Cc1ccc(Nc2nc(N)cc(Oc3c(F)cc(-c4ccc(C#N)cc4)cc3F)n2)cc1  MRT(0-inf) (Sprague-Dawley rat; oral, 5 mg/kg): 6.48 h
CCc1cc(C(=O)NC)c2nccc(N3CCc4c(cc(Cn5ccnc5)cc4-c4cn(C)nc4C(F)(F)F)C3=O)c2c1  MRT(0-inf) (male Sprague-Dawley rat; oral, 100 mg/kg, single dose): 3.8 h
CCc1nc(C(N)=O)c(Nc2ccc(N3CCC(N4CCN(C)CC4)CC3)c(OC)c2)nc1NC1CCOCC1  MRT(0-inf) (male Sprague-Dawley rat; oral, 10 mg/kg): 21.8 h
CCOC(=O)[C@@]12C[C@@H]1[C@@H](n1ccc3c(NC)nc(C#Cc4ccc(Cl)s4)nc31)[C@H](O)[C@@H]2O  MRT(0-t) (male Sprague-Dawley rat; intravenous, 0.5 mg/kg): 1.29 h
CCc1cc(OC)c2nccc(N3CCc4c(cc(Cn5ccnc5)cc4-c4cn(C)nc4C(F)(F)F)C3=O)c2c1  MRT(0-inf) (male Sprague-Dawley rat; oral, 50 mg/kg): 2.7 h
COc1nc(-c2cc(C)c(N[C@@H](C)c3cc(F)cc(F)c3)nn2)ccc1-n1cnc(C)c1  MRT(0-t) (male Sprague-Dawley rat; oral, 5 mg/kg, single dose): 6.87 h
Oc1c(Br)cc(Cl)c2cccnc12  MRT (Sprague-Dawley rat; oral, 20 mg/kg): 6.8 h
COc1ccc(C(C)=O)c(O)c1  MRT(0-t) (male Sprague-Dawley rat; oral, 100 mg/kg): 3.83 h
CNCc1cc(-c2ccccc2F)n(S(=O)(=O)c2cccnc2)c1  MRT(0-t) (Sprague-Dawley rat; oral, 10 mg/kg): 2.43 h
C#Cc1cccc(Nc2ncnc3cc(OCCOC)c(OCCOC)cc23)c1  MRT(0-t) (male Sprague-Dawley rat; oral, 12 mg/kg, single dose): 5.07 h
O=C(c1cc(Cc2n[nH]c(=O)c3ccccc23)ccc1F)N1CCN(C(=O)C2CC2)CC1  MRT (female Sprague-Dawley rat; intravenous): 1.52 h
